# Measurements published in paper PMC3792851 (Drug Design, Development and Therapy, 2013).
# Test system: ABCG2-transfected HEK293 cells
# Experiment: Sensitization of ABCG2-transfected cells to mitoxantrone, MTT assay
# Format: cell-based, human
# Conditions: no chalcone
# Summary of the method: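 ABCG2-transfected (resistant) and empty-vector (sensitive) HEK293 cells seeded at 1 × 10^4 cells/well and incubated overnight. Then grown 72 h at 37°C, 5% CO2 with increasing mitoxantrone; resistant cells ran with or without 1 μM test compound. Survival read by MTT against 0.1% DMSO medium controls. At least three replicates; mitoxantrone IG50 from fitted curves.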
structure (smiles),measurement,setting,value
"O=C1c2c(O)ccc(O)c2C(=O)c2c(NCCNCCO)ccc(NCCNCCO)c21 [mitoxantrone, Mitoxantrone]","IG50 of mitoxantrone, resistant cells",ABCG2-transfected resistant cells,82.8 ± 21.7 nM
same,"IG50 of mitoxantrone, sensitive control cells",sensitive control HEK293 cells (empty vector),14.5 ± 3.6 nM
